CASP6 VEID inh = inhibitors of human caspase-6 | P55212 | purified caspase-6, Z-VEID-R110 cleavage fluorescence | inhibition, % at 12.5 µM | 0.53% of 350,000 active | AID 686996;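 active = mean inhibition across replicates at least about 35%, with every replicate also reaching that limit, limit read from the data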;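 note: 0% = median of neutral control wells and 100% = no fluorescence left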
DNMT1 inh = DNMT1 (human) enzyme inhibition | DNMT1 molecular beacon, Hinp1I cleavage, fluorescence | inhibition (reported as % activation of signal), % at 10 µM | 0.83% of 360,000 active | AID 588458; in the data active = inhibition above about 50%
SUMO1-SIM PPI = modulators of human SUMO1-mediated protein-protein interactions; P63165; SUMO1 binding to a labelled peptide, TR-FRET, 1 h; inhibition, % at 20 µM; 0.33% of 360,000 active; AID 602429; in the data active = inhibition above about 37%
LMPTP inh = blocks human LMPTP phosphatase. 0.22% of 360,000 active. recombinant LMPTP-A, OMFP fluorogenic substrate, fluorescence intensity. P24666. inhibition, % at 20 µM;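 active = compounds that cut the enzyme signal by at least half of the control window in the single-dose screen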;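 note: plate controls were DMSO wells with enzyme plus substrate for no effect and substrate without enzyme for full effect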
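Test system – LMPTP-A enzyme · Amount – LMPTP-A at 0.625 nM final in the reaction · Buffer or medium – Bis-Tris pH 6.0, DTT, detergent · Reagent – OMFP 400 µM · Doses – single 20 µM dose · Schedule – reaction 50 min, room temperature, dark · Detection – fluorescence intensity of OMFP turnover product · Evaluation – percent inhibition versus substrate-only and uninhibited controls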
STEP block = blocks human striatal-enriched tyrosine phosphatase; P54829; recombinant STEP, OMFP fluorogenic substrate, fluorescence; inhibition, % at 20 µM; 0.25% of 360,000 active;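 active = inhibition at 20 µM, scaled per plate between control wells, above about 37%, limit read from the data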;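 note: 0% = DMSO with enzyme and substrate and 100% = substrate only without enzyme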
Target sequence (P54829 whole entry, looked up): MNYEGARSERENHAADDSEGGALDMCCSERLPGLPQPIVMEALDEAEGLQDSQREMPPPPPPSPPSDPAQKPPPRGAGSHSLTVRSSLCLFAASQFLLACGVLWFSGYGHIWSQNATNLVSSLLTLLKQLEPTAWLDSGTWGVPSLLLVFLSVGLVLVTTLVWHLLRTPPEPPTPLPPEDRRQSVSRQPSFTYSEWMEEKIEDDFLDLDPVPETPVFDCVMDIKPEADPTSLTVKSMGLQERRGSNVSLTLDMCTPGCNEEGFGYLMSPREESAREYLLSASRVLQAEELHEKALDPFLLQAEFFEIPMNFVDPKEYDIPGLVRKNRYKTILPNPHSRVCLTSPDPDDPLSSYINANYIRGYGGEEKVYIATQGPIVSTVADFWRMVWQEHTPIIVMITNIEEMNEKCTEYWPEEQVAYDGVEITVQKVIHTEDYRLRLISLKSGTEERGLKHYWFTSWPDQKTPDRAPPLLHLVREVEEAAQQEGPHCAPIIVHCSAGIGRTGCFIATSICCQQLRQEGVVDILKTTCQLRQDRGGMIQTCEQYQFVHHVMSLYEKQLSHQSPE
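Also added – OMFP at 25 µM · Test system – STEP tyrosine phosphatase · Technique – FITC-channel fluorescence of OMFP product · Schedule – 20 min at room temperature, dark · Evaluation – control-normalized % inhibition with plate pattern correction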
Scp1 inh = Scp-1 (human) phosphatase inhibition | inhibition, % at 20 µM | 0.88% of 340,000 active | Q9GZU7 | Recombinant Scp1, phosphopeptide, malachite green phosphate absorbance;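 active = inhibition above about 50% at 20 µM, limit read from the data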;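 note: plate controls were DMSO wells with enzyme for no effect and wells lacking enzyme for full effect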
Target sequence (Q9GZU7 76-261 limits assumed): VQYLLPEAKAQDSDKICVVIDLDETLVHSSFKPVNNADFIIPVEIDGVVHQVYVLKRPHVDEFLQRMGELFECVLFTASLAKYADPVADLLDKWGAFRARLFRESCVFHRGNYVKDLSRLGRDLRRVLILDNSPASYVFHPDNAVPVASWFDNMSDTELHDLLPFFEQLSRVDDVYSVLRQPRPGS
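System: truncated SCP-1 phosphatase (76-261aa); medium: Tris acetate buffer pH 5.5 with MgCl2 and Tween-20; incubation: 45 min room-temperature reaction, 5 min colour, 30 min stabiliser; compound: single 20 µM dose, 1% DMSO; reagent: Phosphorylated 17-residue peptide substrate; read-out: % inhibition at 20 µM; technique: colorimetric free-phosphate detection, absorbance 630 nm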
* = called active by the depositor; . = no result shown. In the library only some 1.7% were active in any assay of this set; here they are far more common.

SMILES | CASP6 VEID inh | DNMT1 inh | SUMO1-SIM PPI | LMPTP inh | STEP block | Scp1 inh
CCCC(=O)Nc1ccc2nc(SCC(=O)Nc3ccc(N4CCOCC4)c(Cl)c3)sc2c1 | . | -8.0 | -4.3 | 2.3 | 0.2 | 14.5
C/C=C/c1ccc([C@H]2[C@H](CO)N(C(C)=O)[C@H]2CN(CC)C(=O)CN(C)C)cc1 | -2.3 | . | . | . | . | .
CC(Sc1nnc2ccccn12)C(=O)Nc1ccc2c(c1)OCCO2 (stereo unspecified) | 2.5 | -1.5 | 103.5* | -0.5 | -1.4 | 0.6
C=CCn1c(SCc2nc3sc(C(=O)O)c(C)c3c(=O)[nH]2)nnc1-c1ccccc1 | . | 7.5 | 5.5 | 0.2 | -0.7 | 25.8
CCOc1ccccc1CNc1ccc(O)cc1 | 0.3 | 17.1 | 69.1* | 11.0 | 4.5 | -3.7
O=C(CN1C(=O)c2ccc([N+](=O)[O-])cc2C1=O)NCCC1=CCCCC1 | 2.4 | -0.1 | -35.9 | -1.0 | 0.0 | -2.3
CC(O)(CS(=O)(=O)Cc1ccccc1)C(=O)Nc1cccc(C(F)(F)F)c1 (stereo unspecified) | 39.8* | -3.1 | -2.3 | -0.8 | -3.7 | -8.7
COc1cc(-c2nnc(SCC(=O)N(Cc3ccccc3)C(C)(C)C)o2)cc(OC)c1OC | . | 4.2 | -5.3 | 0.5 | 0.5 | -3.8
C/C(=N\NS(=O)(=O)c1ccc(Cl)c([N+](=O)[O-])c1)c1cc2ccccc2o1 | . | 8.1 | -3.8 | 60.3* | -1.7 | -13.1
Cn1c2ccccc2c(=O)c2cc(C#Cc3ccccn3)ccc21 | -4.8 | 26.0 | -14.7 | 11.2 | 4.2 | 58.0*
O=c1c(O[C@H]2O[C@@H](CO)[C@H](O)[C@@H](O)[C@@H]2O)c(-c2ccc(O)cc2)oc2cc(O)cc(O)c12 | 22.7 | 25.5 | 1.7 | 13.2 | 13.6 | 35.5
CSc1ncccc1C(=O)OCC(=O)Nc1nc(C)c(Cl)cc1Cl | 0.1 | 3.3 | 0.1 | -0.6 | -5.8 | 4.0
O=C(O)Cc1ccc(C(=O)CSc2ccccc2)s1 | 48.6* | -5.1 | -9.9 | 15.9 | 2.6 | 32.2
COc1ccc(CNC(=O)C2CCN(S(=O)(=O)N3CCCC3)CC2)cc1 | -2.5 | 1.4 | -0.9 | -0.8 | -1.4 | -3.1
Cc1ccc(-c2nnn(CC(=O)Nc3ccc(S(=O)(=O)N4CCC(C)CC4)cc3)n2)cc1 | . | 48.4 | -1.4 | 0.5 | 1.9 | -10.8
C=CCOc1cccn2c(N(C=O)Cc3ccccc3)c(CC)nc12 | 36.8* | 1.2 | -0.3 | 0.7 | 2.0 | .
O=c1cc(-c2ccc(O)c(O)c2)oc2cc(O[C@@H]3O[C@H](CO)[C@@H](O)[C@H](O)[C@H]3O)cc(O)c12 | . | 52.2* | -15.5 | 0.6 | 2.0 | -1.9
Clc1ccc(-c2nc(NCCCN3CCOCC3)c3ccccc3n2)cc1 | 3.5 | 13.6 | 5.3 | 42.0 | -0.6 | 2.3
COC(=O)CCc1c(C)c(C(=O)c2cc(F)c(F)c(F)c2F)c2ccccn12 | 62.4* | -4.8 | -4.3 | -0.8 | 0.8 | -3.4
CC(C)NC(=O)N1[C@H](CO)[C@@H](c2ccccc2)C12CN(C(=O)Cc1cccnc1)C2 | 42.0* | . | . | . | . | .
CS(=O)(=O)c1ccc2c(c1)sc1nc(=O)c(/C=C3/C=CC(=O)C(O)=C3)c(N)n12 | 29.2 | 10.8 | -2.6 | 29.6 | 12.4 | 70.7*
CN(C)S(=O)(=O)c1ccc(C(=O)OCn2nnc3ccccc3c2=O)cc1 | -0.5 | -2.1 | -6.8 | -0.6 | 10.0 | -8.4
Cc1noc(C)c1COc1ccccc1C(=O)N1CCN(c2cccc(Cl)c2)CC1 | -137.1 | -1.6 | -22.9 | -7.9 | 0.0 | -5.5
C=C(C)C(=O)Oc1ccc(N=Nc2ccc(C)cc2)ccc1=O | 79.6* | 95.4* | 47.5* | 10.1 | 11.4 | 85.4*
CCC(=O)Nc1ccc(NC(=S)NC(=O)c2cc3ccccc3o2)cc1 | -1.4 | 0.5 | -0.3 | -1.9 | 1.7 | -7.3
SMILES | CASP6 VEID inh | DNMT1 inh | SUMO1-SIM PPI | LMPTP inh | STEP block | Scp1 inh
CCCC(c1nnnn1Cc1cccs1)N1CCN(c2nc3ccccc3s2)CC1 (stereo unspecified) | . | -8.5 | 1.1 | 7.7 | 0.3 | -1.0
CC1=C(C(N)=O)C(c2ccccn2)n2nc(-c3ccccc3Cl)nc2N1 (stereo unspecified) | -3.1 | -0.1 | 2.3 | -1.5 | -2.3 | -8.0
Cc1ccc(-c2ccc(CN3C(C)C(=O)N(Cc4cn(Cc5ccco5)nn4)CCS3(=O)=O)cc2)cc1 (stereo unspecified) | 6.3 | -10.7 | 6.2 | 2.2 | 3.3 | .
O=c1cc(-c2ccc(O)cc2)oc2cc(O)c(C3OC(CO)C(O)C(O)C3O)c(O)c12 (stereo unspecified) | 37.1* | 5.2 | 3.0 | -1.0 | 0.1 | 17.6
CCOc1ccc(NC(=O)C2CCCN(S(=O)(=O)c3ccc(-n4cnnn4)cc3)C2)cc1 (stereo unspecified) | -0.5 | 1.7 | -2.8 | -0.4 | -5.7 | -7.9
Cc1ccc(C2/C(=C(/O)c3ccccc3)C(=O)C(=O)N2CCN2CCOCC2)o1 (stereo unspecified) | . | -2.3 | -1.9 | -1.7 | 2.0 | -13.1
CCC(=O)N/C(=N/c1nc(C)cc(C)n1)Nc1ccc(C)cc1 | -6.5 | 1.4 | -3.7 | 0.1 | -2.7 | -3.7
O=C1c2ccccc2-c2onc3ccc(NCc4ccco4)c1c23 | . | 35.3 | -6.4 | 2.0 | -56.7 | -9.5
COC(=O)C1C(=O)C2=C(CC1C)Nc1ccccc1NC2c1cccs1 (stereo unspecified) | 0.0 | -0.6 | -1.7 | -1.9 | -1.3 | -6.5
CCN(CC(=O)Nc1c(F)cccc1F)C(=O)/C=C/c1ccc2ccccc2n1 | 46.6* | 101.8* | 77.3* | 71.0* | 41.7* | 85.9*
O=C1NC(=S)S/C1=C\c1ccc(SCc2ccco2)o1 | . | 103.1* | 83.0* | 76.1* | 50.1* | 77.2*
COc1cc2c(C#N)c(N3CCN(C)CC3)nc(N)c2c(N)n1 | . | -19.8 | 8.0 | 2.7 | -4.1 | .
O=C(CSc1nc(C2CC2)nc2ccccc12)Nc1ccccc1Cl | -2.3 | 10.7 | -2.1 | 4.7 | -0.1 | -5.9
CCOC(=O)[C@H]1[C@H]2COc3ccc(Cl)cc3[C@@H]2N2C(=O)CN(Cc3ccc(C)cc3)C(=O)[C@@]12C | 39.7* | -6.4 | -1.5 | 0.8 | -3.2 | -11.4
O=C(O)c1cc(Nc2cc(Cl)c3nonc3c2[N+](=O)[O-])ccc1O | 49.5* | 8.1 | -1.9 | 1.3 | 17.8 | -7.3
N[C@@H](Cc1cc(I)c(O)c(I)c1)C(=O)O | 44.0* | 11.6 | 36.3 | -0.2 | -0.9 | -8.8
c1coc(CNCc2cccs2)c1 | . | 1.1 | -3.9 | -1.8 | -1.5 | -6.7
Cc1ccc(N2C(=S)SC3CS(=O)(=O)CC32)cc1 (stereo unspecified) | 0.1 | -1.0 | 47.1* | 1.4 | 1.4 | -5.3
C[C@H](CO)N1C[C@H](C)[C@@H](CN(C)S(=O)(=O)c2ccc(F)cc2)Oc2ccc(NC(=O)C3CCCCC3)cc2CC1=O | -1.1 | . | . | . | . | .
Cc1ccc(-c2nc(NCCN3CCOCC3)c3ccccc3n2)cc1 | . | 0.4 | 3.3 | 49.8* | -2.2 | -8.0
C=CCOc1c(OC)cc(/C=N/Nc2cccc(C(=O)O)c2)c(Br)c1Br | 42.6* | 23.7 | 11.0 | 8.7 | 9.1 | 42.2
COc1ccc(N(C(C)=O)S(=O)(=O)c2cccs2)cc1 | -0.5 | -18.3 | -2.0 | -0.9 | -0.5 | -0.4

Compound activity as filed in PubChem BioAssay.
